Bioassay records from PubChem.
TAAR1 agonist: human TAAR1 agonism | Q96RJ0 | CHO RD-HGA16 TAAR1, Fluo-8 calcium fluorescence; vehicle wells 0%, saturating PEA agonist 100% | activation, % at 3 µM | actives 0.99% (n = 360,000) | AID 624467;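 active means activation above the mean activation of all test compounds in the run plus 3 SD, cut at about 38% in these data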
Target sequence (Q96RJ0 whole entry, looked up): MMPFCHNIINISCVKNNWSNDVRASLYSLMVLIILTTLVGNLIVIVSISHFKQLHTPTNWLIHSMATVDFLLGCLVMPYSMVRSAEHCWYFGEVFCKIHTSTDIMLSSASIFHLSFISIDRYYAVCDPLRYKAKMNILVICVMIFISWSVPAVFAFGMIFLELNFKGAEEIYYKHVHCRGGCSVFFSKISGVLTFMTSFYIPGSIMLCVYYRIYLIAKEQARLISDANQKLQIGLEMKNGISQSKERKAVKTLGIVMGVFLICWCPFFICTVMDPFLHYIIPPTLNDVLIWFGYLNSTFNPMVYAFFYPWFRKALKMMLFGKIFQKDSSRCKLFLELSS
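Assay system – CHO-derived RD-HGA16 cells with stable Gα16 and human TAAR1 · Compound dosing – one-point dosing at 3 µM (nominal) · Incubation – 17-24 h seeding, 75 min 37 °C dye, 30 min RT · Measured by – kinetic Fluo-8 calcium fluorescence · Control set – DMSO vehicle as 0%, PEA at EC100 as 100% · Repeats – single well for each compound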
OX1R antag-1: antagonists of human orexin 1 receptor (OX1R); OX1R-expressing cells, FRET antagonist read-out; inhibition, % at 6.6 µM; actives 1.8% (n = 330,000); AID 485270; in the data active means inhibition mostly above about 38%, no sharp cut-off; inactive means mostly below about 40%;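 further: 0% = agonist challenge alone and 100% = reference antagonist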
OX1R antag-2: human HCRTR1 antagonism. CHO/OX1R cells, Fluo-8 calcium fluorescence, orexin A. inhibition, % at 5 µM. actives 0.43% (n = 330,000);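 active means inhibition above its plate's threshold, mean inhibition of all tested compounds on the plate plus 3 SD, cut at about 37% in these data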;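 further: 0% = orexin A challenge wells and 100% = SB-334867-A antagonist wells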
CHO parental Ca: counter-screen for OX1R antagonists: effect in parental CHO cells. AID 463079. parental CHO-K1, ATP-induced calcium, Fluo-8 fluorescence. inhibition, % at 5.6 µM. actives 0.63% (n = 330,000);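 active means inhibition above that plate's mean sample inhibition plus 3 SD, cut at about 26% in these data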;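 further: 0% = ATP-challenged DMSO wells and 100% = DMSO wells without ATP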
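material = parental CHO cells | also added = ATP as calcium-mobilizing challenge | dosing = single point at 5.6 µM | detection = intracellular calcium via Fluo-8 no-wash fluorescent dye | read-out = % inhibition | benchmarks = low control ATP plus DMSO, high control DMSO only | repeats = one well per compound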
GPR7 antag: blocks human GPR7 receptor signaling. P48145. GPR7-expressing cells, fluorescence antagonist assay. inhibition, % at 4.4 µM. actives 1.1% (n = 290,000); in the data active means inhibition above about 16%, passing the limit was not always enough;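 further: cells stimulated with the agonist NPW; 0% = agonist with vehicle and 100% = vehicle without agonist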
Target sequence (P48145 whole entry, looked up): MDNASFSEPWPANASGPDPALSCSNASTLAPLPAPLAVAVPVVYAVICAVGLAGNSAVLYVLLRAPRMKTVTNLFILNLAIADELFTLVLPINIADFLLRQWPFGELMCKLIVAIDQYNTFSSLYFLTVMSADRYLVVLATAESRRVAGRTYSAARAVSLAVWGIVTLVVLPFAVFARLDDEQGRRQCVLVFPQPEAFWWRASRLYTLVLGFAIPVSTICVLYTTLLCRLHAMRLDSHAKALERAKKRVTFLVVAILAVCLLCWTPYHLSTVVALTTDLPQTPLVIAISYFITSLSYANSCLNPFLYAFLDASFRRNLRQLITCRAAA
TAAR1 antagonist: antagonists of human TAAR1. Q96RJ0. CHO RD-HGA16 TAAR1, Fluo-8 calcium fluorescence, antagonist. inhibition, % at 3 µM. actives 1.5% (n = 360,000);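 active means inhibition above a per-plate cutoff, the mean inhibition of test compounds on that plate plus 3 SD, cut at about 49% in these data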;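 further: 0% = DMSO plus EC80 beta-PEA response and 100% = DMSO alone without agonist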
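System: CHO RD-HGA16 cells bearing hTAAR1. Reagent: EC80 β-phenethylamine stimulus. Schedule: seeding 17-24 h prior, 75-min 37 °C, 30-min RT dye loading. Signal: Fluo-8 intracellular calcium dye fluorescence, real-time kinetic reads. Read-out: % inhibition from peak post-agonist over basal fluorescence ratio. Benchmarks: vehicle wells and EC80 agonist wells. Replicates: n of 1.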
An asterisk follows results filed as active; . = no result shown. Compounds with a hit are over-represented: about 4.6% of the library has one in this group of screens.

SMILES	TAAR1 agonist	OX1R antag-1	OX1R antag-2	CHO parental Ca	GPR7 antag	TAAR1 antagonist
COC(=O)[C@]12CCCCC=C1N(CCc1ccc(OC)c(OC)c1)C(=O)[C@H](CC(=O)NCc1cccc(C(F)(F)F)c1)C2	4.8	.	.	.	.	48.7*
COc1ccc(/C=N/Nc2nnc(C)n2N)cc1OC(C)=O	-1.9	55.7*	-9.9	0.8	-9.6	19.5
CCOC(=O)/C(=C\Nc1cccc(OCc2ccccc2)c1)NC(=O)c1ccccc1	2.0	.	.	.	.	23.2
CC(C)C[C@@H]1COc2cc(N3CCOCC3)ccc2S(=O)(=O)N1	-0.5	.	.	.	.	19.9
Cc1cccc(NC(=O)c2sc3nc4c(c(-c5cccs5)c3c2N)CN(C)CC4)c1	3.1	75.8*	-13.2	-12.4	-2.2	-8.4
CCCCNC(=O)c1nc(C2CCN(S(=O)(=O)c3ccc(OC(F)(F)F)cc3)CC2)oc1-c1ccccc1	1.9	.	.	.	.	-18.3
O=C(/C=C/c1ccc(Cl)c([N+](=O)[O-])c1)Nc1cccc(NC(=O)c2ccco2)c1	16.9	57.6*	8.2	7.1	-10.9	69.5*
CN(C)CCCN(C(=O)c1ccc(C(=O)c2ccccc2)cc1)c1nc2ccc(F)cc2s1	34.3	10.2	-4.7	0.2	11.5	11.3
CCc1nnc(N/N=C/c2c(F)cccc2Cl)n1N	0.2	71.4*	-5.2	-5.7	-15.6	-14.3
CSCCC(NS(=O)(=O)c1ccc2c(c1)OCCO2)C(=O)NCCc1ccccn1 (stereo unspecified)	0.5	11.7	-28.9	-16.2	-1.8	3.1
CCOC(=O)C1=CCN(S(=O)(=O)c2ccccc2F)C1c1ccc(Br)cc1 (stereo unspecified)	0.5	.	.	.	.	26.1
Cc1ccc([C@@H]2CC=C(C(=O)O)[C@H](c3ccc(Br)cc3)N2S(=O)(=O)c2ccc(C)cc2)cc1	3.7	39.4*	2.5	-12.4	.	15.0
C[C@H](CO)N1C[C@H](C)[C@@H](CN(C)C(=O)Nc2ccc3c(c2)OCO3)Oc2c(NC(=O)Nc3ccc(C(F)(F)F)cc3)cccc2C1=O	33.9	16.0	5.8	-7.3	.	79.7*
COc1cccc(CNC(=O)[C@H]2CCCN2C(=O)[C@H]2CCCN2C(=O)c2cccc(Cl)c2)c1	0.8	.	.	.	.	-18.1
CCCCNC(=S)N1CCN(CC)CC1	38.8*	5.7	7.4	3.9	-5.0	-34.7
Cc1cc(NC(=O)CSc2nnc(-c3ccc([N+](=O)[O-])cc3)o2)no1	2.9	59.0*	-8.8	5.1	-14.4	-12.2
O=C(NNC(=O)c1ccc([N+](=O)[O-])cc1)c1ccc(F)cc1	5.4	61.5	5.6	-0.2	.	-19.6
Cc1nnsc1C(=O)NC1CCCc2c1cnn2-c1ccccc1F (stereo unspecified)	2.8	14.7	-1.8	5.9	-4.7	2.9
COc1ccc(C(=O)NCC(=O)N2CCN(c3ncccn3)CC2)cc1OC	6.9	0.4	-5.5	-6.2	.	-5.2
CCCCc1c(-c2ccccc2OC)ncn1Cc1cccc(-c2ccccc2)c1	8.4	.	.	.	.	51.3*
Cc1cn2c(=O)c3ncn(C4OC(CO)C(O)C4O)c3n(C)c2n1 (stereo unspecified)	-0.4	.	.	.	.	10.9
CC(=O)NC(c1cccc(F)c1)c1nc(-c2cnn(C)c2)cs1 (stereo unspecified)	0.9	.	.	.	.	-17.6
CC1(C)CC(=O)C2=C(C1)N=C1c3ccccc3C(=O)C1C2c1ccc(Cl)cc1 (stereo unspecified)	27.8	95.6*	19.0	-18.2	-9.7	24.3
N#Cc1cccc(C=C(C(=O)c2ccccc2)c2ccccc2)c1	-0.5	.	.	.	.	31.7
CCCn1c(NC(=O)c2ccco2)nc2ccccc21	0.3	6.9	-21.4	-14.4	-4.0	5.7
SMILES	TAAR1 agonist	OX1R antag-1	OX1R antag-2	CHO parental Ca	GPR7 antag	TAAR1 antagonist
O=C(NCc1cccc(C(F)(F)F)c1)c1cc(Cl)cc(Cl)c1	8.8	41.7*	-32.5	-22.1	1.1	-5.7
CCOCCCn1c(=NC(C)=O)c(C(=O)OCC)cc2c(=O)n3ccccc3nc21	0.9	58.6*	-7.4	-2.5	-4.3	-1.0
CN1CCN(/N=C/c2ccc(N(C)c3ccccc3)cc2)CC1	5.2	4.2	-3.3	-2.1	0.2	-17.4
CC1=C(C(=O)N(C)C)CC(CC(=O)NCCc2ccccn2)C(=O)N1Cc1ccc(C(C)(C)C)cc1 (stereo unspecified)	10.8	.	.	.	.	2.5
Cc1cc(C(=O)N/N=C/c2ccc(O)c([N+](=O)[O-])c2)n[nH]1	0.8	60.1*	-8.8	1.1	-3.3	-10.2
CC1=C(C(=O)N(C(C)C)C(C)C)CC(CC(=O)NCCc2ccccn2)C(=O)N1Cc1ccc(F)cc1 (stereo unspecified)	37.8*	.	.	.	.	-36.4
CCOc1cc(CNCC(C)C)cc(Cl)c1OCc1ccccc1	15.9	20.6	-17.9	-23.7	9.2	-18.5
CCN(C(=O)COC(=O)CCCN1C(=O)c2cccc3cccc(c23)C1=O)C1CCS(=O)(=O)C1 (stereo unspecified)	0.0	52.8*	-19.3	-8.7	.	-13.6
N#Cc1cc([N+](=O)[O-])ccc1NC(=O)COC(=O)C12CC3CC(CC(C3)C1)C2	.	32.8	-26.2	-9.9	-9.0	.
COc1cc(NC(=O)CSCc2ccc(Cl)cc2)c(C(=O)O)cc1OC	6.3	19.4	2.6	-4.6	-19.9	-13.7
Clc1ccc(-c2cn(-c3nc4ccccc4s3)nn2)cc1	5.9	.	.	.	.	-0.2
O=C(CC[C@H]1O[C@@H](n2cnc3c(NC(=O)c4ccccc4)ncnc32)[C@H](O)[C@@H]1O)NCC1CCN(Cc2ccccc2)CC1	2.5	.	.	.	.	5.7
COc1ccc(NC(=O)CN2CCc3ccccc3C2)cc1	4.2	.	.	.	.	-2.7
COc1ccc(CCN2C(=O)C(Oc3ccccc3C)C2c2ccc3c(c2)OCO3)cc1 (stereo unspecified)	8.0	34.7	-16.8	-6.9	1.3	56.4*
O=C(Nc1nnc([C@H]2C[C@H](O)[C@@H](CO)O2)s1)Nc1cccc(Cl)c1Cl	9.1	.	.	.	.	-1.2
COc1cccc(N(C(=O)c2snc(C(N)=O)c2N)C(C(=O)NCc2ccccc2)c2ccc(O)cc2)c1 (stereo unspecified)	9.2	2.1	-0.7	-2.3	-2.5	54.0*
COc1c(C)cc(C(=O)C2CCCN(C(=O)c3ccc4[nH]ccc4c3)C2)cc1C (stereo unspecified)	-0.8	75.0*	-10.9	-18.6	-6.4	-60.4
O=C(COC(=O)CSc1ccc(F)cc1)NNC(=O)c1ccc([N+](=O)[O-])cc1	0.5	59.5*	2.6	-1.7	.	-3.4
CCc1ccc(/C=N\NC(=O)c2ccc(Br)o2)s1	-0.8	36.0	-14.1	-7.5	-10.7	6.2
CC(C)Cn1c(N)c(C(=O)COC(=O)Cc2cccc(C(F)(F)F)c2)c(=O)n(C)c1=O	7.6	28.9	8.2	54.5*	.	40.8
CC(C)OCCCn1c(=NC(=O)c2ccncc2)c(C#N)cc2c(=O)n3ccccc3nc21	9.3	52.3*	-22.1	-12.1	-2.6	10.2
CN(C)CCNc1nc2sc3c(c2c(=O)n1-c1ccccc1)CCCCC3	5.3	11.1	-38.4	-35.8	-6.1	0.3
